# Calls of active or inactive are those of the source.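 The calls were made as follows, unless noted: active = viability at or below 30% in both replicate assays; inconclusive = viability at or below 30% in just one of the two assays; inactive = the rest.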
# Tests used:
# [1] = reducers of endogenous Her2 protein level, primary screen, SKBR3 breast tumor cells, AlphaScreen, ATP viability (AID 461;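 active = Her2 level under about 52% in both replicate screens, with viability over 70% of control, limit read from the data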;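 as to Her2 level: lower value means less Her2 protein in the cells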;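 as to viability: percent of carrier control wells set as 100% viability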); conditions: 18-24 h, measured here: SKBR3 viability, ATP luminescence, at 10 µM
# [2] = target: Receptor tyrosine-protein kinase erbB-2 (Homo sapiens) (UniProt P04626); experiment: as above; conditions: 18-24 h, at 10 µM, stronger effect = lower value
# [3] = SK-BR-3 cell growth inhibitors, pilot screen, 24 h, human (AID 572;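 active = viability at or below 10% of carrier control in both of two separate runs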;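 also: compound exposure lasted between 18 and 24 h rather than exactly 24 h; 100% = carrier-treated control wells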); conditions: SK-BR-3 viability, CellTiter-Glo luminescence, at 10 µM, stronger effect = lower value
# [4] = HUVEC growth inhibition – cell-based, human, primary screen (AID 575); conditions: HUVEC proliferation, CellTiter-Glo luminescence, 72 h; at 10 µM; stronger effect = lower value;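 also: 100% = median of untreated cell wells with 0.1% DMSO on each plate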
# In short: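 System – primary HUVEC, no more than 12 passages · Medium – Low-serum (2% FBS) EBM, supplemented · Times – 72 h exposure, 37 °C, 5% CO2, 30 min RT equilibration · Measured by – luminescent ATP assay · Read-out – % viability relative to median vehicle-well signal on each plate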
# [5] = growth inhibitors of H69AR lung tumor, primary screen, human, duplicate replicates (AID 580;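 active = viability at or under a set limit in both replicates, limit being median viability minus 3 SD, cut at about 48% in these data, passing the limit was not always enough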;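 also: 100% = mean luminescence of untreated wells and 0% = no signal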); conditions: H69AR lung tumor cells viability, ATP luminescence, 72 h; at 10 µM; stronger effect = lower value
# [6] = reversal of MRP1-mediated doxorubicin resistance, pilot screen, H69AR cells, doxorubicin co-treatment (AID 601;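 active = viability loss from added drug above about 55%, and viability with drug at most 40%, in both replicates, limit read from the data, passing the limit was not always enough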); conditions: CellTiter-Glo, 72 h, at 10 µM; for differential viability (reversal): stronger effect = higher value
# [7] = 384-well plate pilot, post-Golgi transport modulator project, inhibition of yeast transport mutant growth (AID 636; in the data active = inhibition above about 31%); conditions: absorbance 615 nm, about 18 h, stronger effect = higher value
# [8] = growth suppression of yeast trafficking mutant, preliminary HTS, modulators of trafficking downstream of Golgi apparatus project, 1536-format plate, OD 615 nm (AID 637; in the data active = inhibition above about 30%); conditions: yeast transport mutant growth, absorbance 615 nm, 18 h; stronger effect = higher value
# [9] = H69AR cells + 2 uM doxorubicin, measured here: viability with 2 uM doxorubicin, stronger effect = lower value
# [10] = H69AR cells, compound alone cytotoxicity
# Receptor tyrosine-protein kinase erbB-2 (Homo sapiens), sequence (P04626 whole entry, looked up): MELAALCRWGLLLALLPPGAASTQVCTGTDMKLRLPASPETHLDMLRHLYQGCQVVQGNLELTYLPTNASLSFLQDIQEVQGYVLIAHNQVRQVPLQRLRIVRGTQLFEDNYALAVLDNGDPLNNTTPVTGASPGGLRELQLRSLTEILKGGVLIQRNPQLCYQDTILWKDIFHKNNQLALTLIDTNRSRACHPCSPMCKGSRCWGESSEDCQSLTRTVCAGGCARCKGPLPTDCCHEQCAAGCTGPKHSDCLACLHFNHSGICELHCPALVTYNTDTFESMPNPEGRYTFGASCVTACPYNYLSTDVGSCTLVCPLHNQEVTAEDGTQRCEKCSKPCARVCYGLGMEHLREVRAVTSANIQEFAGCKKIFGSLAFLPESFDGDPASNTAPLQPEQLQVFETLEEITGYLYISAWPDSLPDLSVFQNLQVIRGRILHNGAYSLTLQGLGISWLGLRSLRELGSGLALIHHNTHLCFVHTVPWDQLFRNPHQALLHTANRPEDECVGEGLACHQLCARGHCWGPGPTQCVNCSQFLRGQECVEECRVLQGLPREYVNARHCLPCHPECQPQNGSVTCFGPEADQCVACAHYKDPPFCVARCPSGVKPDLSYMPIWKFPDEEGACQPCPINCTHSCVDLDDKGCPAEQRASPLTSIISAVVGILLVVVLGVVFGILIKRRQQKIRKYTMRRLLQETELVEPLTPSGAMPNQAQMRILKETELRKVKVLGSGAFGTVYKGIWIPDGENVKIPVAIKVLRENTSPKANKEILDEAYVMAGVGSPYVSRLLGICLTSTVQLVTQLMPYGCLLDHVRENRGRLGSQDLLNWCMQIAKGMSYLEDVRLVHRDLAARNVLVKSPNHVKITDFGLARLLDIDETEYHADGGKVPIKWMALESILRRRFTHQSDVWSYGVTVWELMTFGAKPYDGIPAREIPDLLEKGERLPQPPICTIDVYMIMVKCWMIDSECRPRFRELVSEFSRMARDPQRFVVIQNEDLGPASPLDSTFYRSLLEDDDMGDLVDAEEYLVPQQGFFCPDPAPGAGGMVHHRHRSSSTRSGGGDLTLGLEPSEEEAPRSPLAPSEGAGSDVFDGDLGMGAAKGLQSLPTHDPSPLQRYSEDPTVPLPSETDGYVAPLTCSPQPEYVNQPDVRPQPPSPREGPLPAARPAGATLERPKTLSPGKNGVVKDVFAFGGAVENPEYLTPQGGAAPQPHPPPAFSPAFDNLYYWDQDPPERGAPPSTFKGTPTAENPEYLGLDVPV
Compound,viability [1],Her2 level [2],viability [3],viability [4],viability [5],differential viability (reversal) ([6]; H69AR cells + 2 uM doxorubicin),"viability [6, 9]","viability [6, 10]",inhibition [7],inhibition [8]
Cc1oc(-c2ccc(Cl)cc2)nc1CS(=O)CC(=O)NCCCN(C)C1CCCCC1 (stereo not given),91.5%,101% (inactive),91.5% (inactive),66.3% (inactive),87.1% (inactive),10.8% (inactive),76.3%,87.1%,-2.99% (inactive),5.56% (inactive)
CC(NCc1ccco1)C(=O)N1CCc2ccccc2C1 (stereo not given),108%,108% (inactive),108% (inactive),109% (inactive),92.9% (inactive),5.48% (inactive),87.4%,92.9%,1.92% (inactive),-2.06% (inactive)
CC(=O)Nc1ccc(S(=O)(=O)N2CCN=C2C)cc1,92.5%,95% (inactive),92.5% (inactive),109% (inactive),99.4% (inactive),2.62% (inactive),96.8%,99.4%,-6.27% (inactive),-5.08% (inactive)
Cc1ccc(OCCC(=O)OCC(=O)C(C)(C)C)cc1,81.5%,92.5% (inactive),81.5% (inactive),94.2% (inactive),92.8% (inactive),7.79% (inactive),85%,92.8%,0.26% (inactive),-3.67% (inactive)
COc1cccc(N2CCN(C(=O)C3C4C=CC5(CN(Cc6ccccc6Cl)C(=O)C35)O4)CC2)c1 (stereo not given),83.5%,97% (inactive),83.5% (inactive),78.6% (inactive),100% (inactive),9.13% (inactive),91.3%,100%,-3.42% (inactive),-6.17% (inactive)
CCOC(=O)C1CCCN(CCC(C)c2ccccc2)C1 (stereo not given),94%,84.5% (inactive),94% (inactive),106% (inactive),95.7% (inactive),11.3% (inactive),84.3%,95.7%,-6.8% (inactive),4.1% (inactive)
CCOc1cc(-c2nc(-c3ccccc3OC)no2)cc(OCC)c1OCC,90%,96.5% (inactive),90% (inactive),97.4% (inactive),92.5% (inactive),-2.62% (inactive),95.1%,92.5%,-2.13% (inactive),22% (inactive)
CC(C)(Oc1ccc(Cl)cc1)C(=O)NC1CCSC1=O (stereo not given),101%,104% (inactive),101% (inactive),90.3% (inactive),114% (inactive),19.5% (inactive),94.6%,114%,0.27% (inactive),-9.52% (inactive)
COc1cc(OC)c(C(=O)Nc2ccc(N(C)C)cc2)cc1OC,111%,84.5% (inactive),111% (inactive),103% (inactive),89% (inactive),-4.37% (inactive),93.4%,89%,-1.84% (inactive),-1.9% (inactive)
O=C1NC(c2ccco2)Nc2ccccc21 (stereo not given),82.5%,85.5% (inactive),82.5% (inactive),107% (inactive),97.8% (inactive),7.01% (inactive),90.8%,97.8%,0.55% (inactive),-6.98% (inactive)
Cc1ccc(S(=O)(=O)Cc2ccc(C(=O)NCCCN3CCN(C)CC3)o2)cc1,104%,99.5% (inactive),104% (inactive),96.9% (inactive),103% (inactive),11% (inactive),92.1%,103%,-0.66% (inactive),-5.64% (inactive)
CNC(=O)CN(c1cc(C)ccc1OC)S(=O)(=O)c1ccc(C)cc1,93%,113% (inactive),93% (inactive),108% (inactive),103% (inactive),2.79% (inactive),100%,103%,-2.93% (inactive),-7.58% (inactive)
O=C(Cn1cnc2c(nnn2Cc2ccc(Cl)cc2)c1=O)NCC1CCCO1 (stereo not given),120%,78% (inactive),120% (inactive),101% (inactive),106% (inactive),10.8% (inactive),94.7%,106%,-10.1% (inactive),-1.27% (inactive)
C=CCSc1nc2c(c(=O)[nH]c(=O)n2C)n1C(C)C,85.5%,89% (inactive),85.5% (inactive),88.9% (inactive),106% (inactive),17.9% (inactive),88.2%,106%,-2.63% (inactive),-1.64% (inactive)
